Most compounds without a hit are left out; they make up all but 3.4% or so of the library.
PKD1 kinase inh: PKD1 (human) kinase inhibition; inhibition, % (test concentration not listed); AID 797; PKD1 kinase fluorescence polarization assay; 200,000 tested, 0.056% active; in the data active means inhibition above about 50%
KCC2 mod: modulators of human KCC2 chloride dependent transport; Q9H2X9; KCC2 cells, thallium flux FluoZin-2 fluorescence; B-score of Tl+ flux slope (higher = more flux/activation; lower = inhibition) at 10 µM; 190,000 tested, 2.2% active;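 active means thallium flux slope and its plate-corrected score both differing from the plate sample mean at a set confidence after two filtering rounds, in either direction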;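 further: slope of fluorescence scaled to starting intensity during 10 to 20 s after thallium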
MDM2 E3 inh: inhibitors of human Mdm2 E3 ubiquitin ligase | Q00987 | cell-based MDM2 ubiquitination luciferase reporter, 2 h; 0 = plate control, 100 = twice control, blank-subtracted | signal enhancement, % at 5 µM | 210,000 tested, 0.11% active | AID 1230;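 active means signal enhancement of 30% or more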;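 further: luminescence tracks abundance of the self-degrading MDM2-luciferase fusion protein; higher signal means inhibition of MDM2 E3 ligase activity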
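Material: stable MDM2–luciferase fusion reporter cells / Quantity: 2000 cells/well / Dosing: single 5 µM compound dose, 0.2% final DMSO / Buffer or medium: DMEM / Schedule: 4 h cell settling then 2 h compound exposure, 37 °C / Detection: luminescence with SteadyLite reagent, 15 min at room temperature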
p97 inhibitor: human p97 ATPase inhibition. AID 1481. recombinant p97 ATPase, Kinase-Glo ATP luminescence, 3 h. inhibition, % at 8 µM. P55072. 220,000 tested, 0.42% active; in the data active means inhibition above about 15%
Target sequence (P55072 whole entry, looked up): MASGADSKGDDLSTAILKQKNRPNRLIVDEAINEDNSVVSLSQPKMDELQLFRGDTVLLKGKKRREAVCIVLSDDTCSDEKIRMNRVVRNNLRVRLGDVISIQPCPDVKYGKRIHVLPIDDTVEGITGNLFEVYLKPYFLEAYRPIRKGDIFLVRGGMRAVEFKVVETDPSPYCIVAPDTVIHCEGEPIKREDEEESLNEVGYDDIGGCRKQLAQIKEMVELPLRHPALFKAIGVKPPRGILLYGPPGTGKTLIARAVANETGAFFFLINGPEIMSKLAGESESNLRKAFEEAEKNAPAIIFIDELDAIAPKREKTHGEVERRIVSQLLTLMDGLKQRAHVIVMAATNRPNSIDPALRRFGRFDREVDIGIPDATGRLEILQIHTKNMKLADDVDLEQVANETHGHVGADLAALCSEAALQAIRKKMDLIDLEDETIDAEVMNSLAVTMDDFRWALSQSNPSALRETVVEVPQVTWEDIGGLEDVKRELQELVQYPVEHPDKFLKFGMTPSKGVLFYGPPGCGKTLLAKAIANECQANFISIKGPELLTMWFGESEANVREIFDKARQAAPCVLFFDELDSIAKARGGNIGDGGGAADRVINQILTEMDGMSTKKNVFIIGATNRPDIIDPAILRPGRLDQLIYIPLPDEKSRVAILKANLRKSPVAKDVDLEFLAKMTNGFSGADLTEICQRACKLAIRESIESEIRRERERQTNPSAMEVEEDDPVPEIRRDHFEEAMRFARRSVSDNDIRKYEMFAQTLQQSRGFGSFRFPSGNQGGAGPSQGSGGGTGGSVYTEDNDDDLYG
DTT redox prof: compounds producing H2O2 with reducing agent – biochemical, NIH compound library profiling, artefact control for MLSCN library redox annotation, primary screen. DTT-dependent redox cycling H2O2, phenol red/HRP absorbance; 100% = 100 µM peroxide control, 0% = buffer. activation, % at 10 µM. 200,000 tested, 0.03% active;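 active means activation of at least 50% relative to the plate's high and low controls in the primary single-dose screen; inactive means activation below 50%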;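 further: compound incubated with DTT at 0.8 mM final as the reducing agent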
ROMK primary: modulators of human ROMK potassium channel; P48048; Tet-inducible ROMK, thallium flux fluorescence; actives lie on both sides; B-score at 10 µM; 130,000 tested, 2% active; AID 1918;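 active means signal ratio slope over the read window, or its plate-corrected B-score, at least 3 SD from the plate mean, either direction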;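 further: B-score of the F/F0 ratio slope over 7 to 12 s after thallium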
p97 confirm: human p97 ATPase inhibition, confirmation | shares compounds with p97 inhibitor | recombinant p97 ATPase, Kinase-Glo ATP luminescence | inhibition, % at 8 µM | 760 tested, 44% active;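 active means percent inhibition of p97 ATPase above a set limit, the primary screen's mean plus 3 SD, cut at about 15% in these data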
Of the large screens only hits and unclear results are named; the others gave an inactive call (follow-up assays come after a bar, where shown).

CCCCCn1c(N2CCN(Cc3ccccc3)CC2)nc2c1c(=O)[nH]c(=O)n2C	none
COC(=O)c1c(NC(=O)/C=C/C(=O)O)sc(Cc2ccccc2)c1C	p97 inhibitor 15 | p97 confirm 23
CC(O)CN(CCC(N)=O)CCC(N)=O (stereo not given)	none (no result: KCC2 mod, ROMK primary)
COc1n[nH]c2nncnc12	none
COc1ccc(C(c2c(C)[nH]n(-c3ccccc3)c2=O)c2c(C)[nH]n(-c3ccccc3)c2=O)cc1OC	p97 inhibitor 30 | p97 confirm inactive
Cc1cc(SCC(=O)c2ccc(O)c(O)c2)n2nc(C)c(-c3ccccc3)c2n1	p97 inhibitor 15 (no result: PKD1 kinase inh, DTT redox prof, ROMK primary) | p97 confirm 18
CCOC(=O)N1CCN(C(=O)c2ccc(Cl)c(S(=O)(=O)N3CCOCC3)c2)CC1	none (no result: KCC2 mod)
O=C(COC(=O)CSc1cccc2cccc(Cl)c12)Nc1ncc(C(F)(F)F)cc1Cl	none (no result: ROMK primary)
CCCCNC(=O)N1CCN(c2ccccc2OC)CC1	none
NS(=O)(=O)c1ccc(Nc2nc(-c3ccc(O)cc3O)cs2)cc1	p97 inhibitor 27 | p97 confirm 51
N=C1/C(=C/c2coc3ccccc3c2=O)C(=O)N=C2SC(c3ccco3)=NN12	p97 inhibitor 16 (no result: PKD1 kinase inh, DTT redox prof, ROMK primary) | p97 confirm 19
Cc1ccc(C(=O)NC(=S)NCC(=O)c2ccccc2)cc1	none (no result: KCC2 mod, ROMK primary)
O=S(=O)(Cc1ccccc1Cl)N1CCCC1	none
Cc1ccc(/C=C/C2=Cc3c(sc(NC(=O)CSc4n[nH]c(N)n4)c3C#N)C(C)(C)C2)o1	p97 inhibitor 19 (no result: ROMK primary) | p97 confirm 22
Cc1nc(NC(=O)c2ccccc2)sc1-c1csc(Nc2ccc(C(=O)O)cc2)n1	p97 inhibitor 15 (no result: PKD1 kinase inh, MDM2 E3 inh, DTT redox prof, ROMK primary) | p97 confirm 15
CCC1=C2CC[C@H]3C(=O)N(c4ccccc4)C(=O)[C@H]3[C@H]2[C@@]2(C)C(=NCC(=O)OC)OC(=O)N2C1=O	none (no result: PKD1 kinase inh, p97 inhibitor, DTT redox prof, ROMK primary)
NC(=S)NNc1cccc2cccnc12	p97 inhibitor 16 | p97 confirm inactive
Cc1ccc(C(=O)NC2(O)C(=O)c3ccccc3C2=O)cc1C	p97 inhibitor 26 (no result: PKD1 kinase inh, DTT redox prof) | p97 confirm 26
CC(=O)c1ccccc1OC(=O)CCN1C(=O)C2C3C=CC(C4CC34)C2C1=O (stereo not given)	none
COc1cc2[nH]c(Cl)c([N+](=O)[O-])c2cc1OC	p97 inhibitor 17 (no result: PKD1 kinase inh, MDM2 E3 inh, DTT redox prof, ROMK primary) | p97 confirm inactive
COc1ccc(-c2cn3c(C)c(C(=O)Nc4ccncc4)sc3n2)cc1	none (no result: ROMK primary)
O=c1c(O)cccc2cc(O)c(O)c(O)c12	p97 inhibitor 38 (no result: PKD1 kinase inh, DTT redox prof, ROMK primary) | p97 confirm 45
Cc1cc(Nc2nc3ccccc3nc2Cl)n(-c2ccccc2C)n1	p97 inhibitor 15 (no result: ROMK primary) | p97 confirm inactive
COc1cccc(/C=C2\SC(=S)N(CC3CCCO3)C2=O)c1 (stereo not given)	none (no result: ROMK primary)
CN1CCN(CCCNC(=O)c2cn(C3CCCCC3)c(=O)c3c2c2ccccc2n3C)CC1	p97 inhibitor 23 (no result: KCC2 mod) | p97 confirm inactive
NCCNc1ccc([N+](=O)[O-])c(NC2CC2)c1	p97 inhibitor 17 | p97 confirm inactive
CCCC(C)NC(=O)COC(=O)c1cccc(NS(C)(=O)=O)c1 (stereo not given)	none (no result: PKD1 kinase inh, KCC2 mod, DTT redox prof, ROMK primary)
CC(C)NC(=O)C(=O)NNC(=O)CCc1ccccc1	none
CCCCOc1ccc(-c2nnn(C(C)(C)C(=O)OC)n2)cc1	none (no result: ROMK primary)
O=C(NCCC1CC1(Cl)Cl)Nc1ccccc1 (stereo not given)	p97 inhibitor 23 (no result: PKD1 kinase inh, DTT redox prof) | p97 confirm inactive
CCOC(=O)c1[nH]c2ccc(Br)cc2c1NC(=O)CCN1CCCCC1	p97 inhibitor 22 (no result: KCC2 mod, ROMK primary) | p97 confirm inactive
O=C(Cc1ccccc1)NC1(O)C(=O)c2ccccc2C1=O	p97 inhibitor 16 (no result: PKD1 kinase inh, DTT redox prof) | p97 confirm 15
Cc1[nH][nH]c(=O)c1C(c1ccc(-c2ccc(Cl)c(C(=O)O)c2)o1)c1c(C)[nH][nH]c1=O	p97 inhibitor 16 | p97 confirm 35
COc1cc2c(cc1OC)CN(C(=O)CSc1nc3[nH]ncc3c(=O)n1-c1ccccc1)CC2	p97 inhibitor 20 (no result: ROMK primary) | p97 confirm inactive
O=S1(=O)Nc2c(ccc3cccnc23)-c2ccccc21	KCC2 mod 4.1, p97 inhibitor 23 | p97 confirm 32
Cc1cc(Nc2ccccc2)nc(-c2ccccc2O)n1	p97 inhibitor 25 (no result: ROMK primary) | p97 confirm 40
CCOC(Cn1c(CCCO)nc2ccccc21)OCC	none
Cn1c(=NC(=O)CCl)sc2ccccc21	p97 inhibitor 20 (no result: ROMK primary) | p97 confirm 22
Cc1cc(C)nc(NC(=O)/C=C/c2ccccc2Cl)n1	none (no result: KCC2 mod, ROMK primary)
CSc1nc(=S)n(Cc2ccccc2)c(C)c1C(C)=O	none
Cc1c(O)ccc(C(=O)CN2CCN(Cc3ccc4c(c3)OCO4)CC2)c1O	p97 inhibitor 16 | p97 confirm inactive
Cc1cc(NCc2ccccc2)nc(-c2ccccc2O)n1	p97 inhibitor 20 (no result: ROMK primary) | p97 confirm 35
NS(=O)(=O)c1ccc(CCNC(=O)CCCn2c(=O)[nH]c3ccc(Br)cc3c2=O)cc1	p97 inhibitor 26 | p97 confirm inactive
Cc1sc(N)c(C#N)c1C	none
CCOC(=O)CSc1nnc(CNC(=O)c2cccs2)n1Cc1ccccc1	none (no result: KCC2 mod, ROMK primary)
Cc1ccc(NC2SC(=O)N(CC(=O)O)C2=O)cc1 (stereo not given)	none (no result: KCC2 mod)
CC(C)(C)OC(=O)N/N=C/c1cccn1-c1ccc([N+](=O)[O-])cc1	p97 inhibitor 16 (no result: PKD1 kinase inh, DTT redox prof, ROMK primary) | p97 confirm inactive
COc1ccc(NC(=S)NCc2ccc(S(N)(=O)=O)cc2)cc1OC	none
COc1ccc(-c2nnc(SCC(=O)NNC(=O)Cc3ccccc3)n2C)cc1OC	none
CC(=O)OCC(=O)NCc1ccc2c(c1)OCO2	none (no result: KCC2 mod)
CCOC(=O)C(CC)Sc1nc2c(cnn2-c2ccccc2)c(=O)[nH]1 (stereo not given)	none (no result: KCC2 mod, ROMK primary)
Cc1ccc(/C=N/n2c(-c3ccncc3)n[nH]c2=S)s1	none (no result: PKD1 kinase inh, DTT redox prof, ROMK primary)
COc1cc(OC)nc(NC(=O)CS(=O)(=O)c2ccccc2)n1	none (no result: MDM2 E3 inh, ROMK primary)
CC(=O)Nc1ccc(/C=C2\Sc3ccccc3C2=O)cc1	none (no result: PKD1 kinase inh, DTT redox prof)
CCOC(=O)C1=C(Cn2cnc3ccccc32)NC(=O)NC1c1ccc(Cl)cc1 (stereo not given)	none (no result: KCC2 mod)
CC(=O)Nc1ccc(NC(=O)C2CC(=O)N(c3cccc(C)c3C)C2)cc1 (stereo not given)	none (no result: ROMK primary)
O=C(Oc1ccccc1C(=O)Nc1ccccc1)c1ccccc1Br	p97 inhibitor 23 | p97 confirm 30
Cc1cccnc1NC(=S)NC(=O)c1cccs1	none (no result: KCC2 mod, ROMK primary)
